Measurements as given in ChEMBL document CHEMBL2177094, “Structure dependence of long-chain [18F]fluorothia fatty acids as myocardial fatty acid oxidation probes” (J Med Chem, 2012).

Columns and labels:
Bone [1] = assay: Drug uptake in overnight fasted Sprague-Dawley rat bone at 9 to 11 MBq, iv at 55 to 115 mins by microPET analysis; type: ADME, organism-based, Bone element; conditions: in vivo
How it was run: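 Overnight-fasted female Sprague-Dawley rats under isoflurane were scanned by microPET/CT after tail-vein tracer. Dynamic acquisition over the upper thorax ran for 50 min, then a static whole-body scan from 55–115 min p.i. 2–5 rats per tracer; preliminary, representative images.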

Muscle tissue [2] = assay: Biodistribution in overnight fasted Sprague-Dawley rat muscle organic fraction at 0.7 to 1.4 MBq, iv preincubated with POCA for 2 hrs before compound administration measured at 120 mins post treatment by Folch-type extraction method; type: ADME, organism-based; conditions: in vivo
How it was run: (§1)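 Female Sprague-Dawley rats, fasted overnight, under isoflurane (3.5% induction, 1.5% maintenance). [18F] tracer in 0.5–1.0% BSA/saline was given by tail vein. POCA group: 30 mg/kg i.p. 120 min before tracer. About 0.5 g tissue was homogenized and sonicated in chloroform/methanol (2:1) at 0 °C, then 40% urea and 5% H2SO4 were added and spun 10 min at 1,800 g. Aqueous, organic and pellet fractions were counted as % of total.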

Liver [3] = assay: Biodistribution in overnight fasted Sprague-Dawley rat liver aqueous fraction at 0.7 to 1.4 MBq, iv preincubated with POCA for 2 hrs before compound administration measured at 120 mins post treatment by Folch-type extraction method; type: ADME, organism-based; conditions: in vivo; how it was run: as §1
Heart [4] = assay: Biodistribution in overnight fasted Sprague-Dawley rat heart organic fraction at 0.7 to 1.4 MBq, iv preincubated with POCA for 2 hrs before compound administration measured at 120 mins post treatment by Folch-type extraction method; type: ADME, organism-based; conditions: in vivo; how it was run: as §1
Heart [5] = assay: Biodistribution in overnight fasted Sprague-Dawley rat heart aqueous fraction at 0.7 to 1.4 MBq, iv preincubated with POCA for 2 hrs before compound administration measured at 120 mins post treatment by Folch-type extraction method; type: ADME, organism-based; conditions: in vivo; how it was run: as §1
Muscle tissue [6] = assay: Biodistribution in overnight fasted Sprague-Dawley rat muscle pellet fraction at 0.7 to 1.4 MBq, iv at 120 mins by Folch-type extraction method; type: ADME, organism-based; conditions: in vivo, 2 h; how it was run: as §1
Muscle tissue [7] = assay: Biodistribution in overnight fasted Sprague-Dawley rat muscle organic fraction at 0.7 to 1.4 MBq, iv at 120 mins by Folch-type extraction method; type: ADME, organism-based; conditions: in vivo, 2 h; how it was run: as §1
Muscle tissue [8] = assay: Biodistribution in overnight fasted Sprague-Dawley rat muscle aqueous fraction at 0.7 to 1.4 MBq, iv at 120 mins by Folch-type extraction method; type: ADME, organism-based; conditions: in vivo, 2 h; how it was run: as §1
Liver [9] = assay: Biodistribution in overnight fasted Sprague-Dawley rat liver pellet fraction at 0.7 to 1.4 MBq, iv at 120 mins by Folch-type extraction method; type: ADME, organism-based; conditions: in vivo, 2 h; how it was run: as §1
Liver [10] = assay: Biodistribution in overnight fasted Sprague-Dawley rat liver aqueous fraction at 0.7 to 1.4 MBq, iv at 120 mins by Folch-type extraction method; type: ADME, organism-based; conditions: in vivo, 2 h; how it was run: as §1
Heart [11] = assay: Biodistribution in overnight fasted Sprague-Dawley rat heart pellet fraction at 0.7 to 1.4 MBq, iv at 120 mins by Folch-type extraction method; type: ADME, organism-based; conditions: in vivo, 2 h; how it was run: as §1
Muscle tissue [12] = assay: Biodistribution in overnight fasted Sprague-Dawley rat muscle pellet fraction at 0.7 to 1.4 MBq, iv preincubated with POCA for 2 hrs before compound administration measured at 30 mins post treatment by Folch-type extraction method; type: ADME, organism-based; conditions: in vivo, 0.5 h; how it was run: as §1
Muscle tissue [13] = assay: Biodistribution in overnight fasted Sprague-Dawley rat muscle aqueous fraction at 0.7 to 1.4 MBq, iv preincubated with POCA for 2 hrs before compound administration measured at 30 mins post treatment by Folch-type extraction method; type: ADME, organism-based; conditions: in vivo, 0.5 h; how it was run: as §1
Liver [14] = assay: Biodistribution in overnight fasted Sprague-Dawley rat liver organic fraction at 0.7 to 1.4 MBq, iv preincubated with POCA for 2 hrs before compound administration measured at 30 mins post treatment by Folch-type extraction method; type: ADME, organism-based; conditions: in vivo, 0.5 h; how it was run: as §1
Heart [15] = assay: Biodistribution in overnight fasted Sprague-Dawley rat heart organic fraction at 0.7 to 1.4 MBq, iv preincubated with POCA for 2 hrs before compound administration measured at 30 mins post treatment by Folch-type extraction method; type: ADME, organism-based; conditions: in vivo, 0.5 h; how it was run: as §1
Muscle tissue [16] = assay: Biodistribution in overnight fasted Sprague-Dawley rat muscle pellet fraction at 0.7 to 1.4 MBq, iv at 30 mins by Folch-type extraction method; type: ADME, organism-based; conditions: in vivo, 0.5 h; how it was run: as §1
Muscle tissue [17] = assay: Biodistribution in overnight fasted Sprague-Dawley rat muscle aqueous fraction at 0.7 to 1.4 MBq, iv at 30 mins by Folch-type extraction method; type: ADME, organism-based; conditions: in vivo, 0.5 h; how it was run: as §1
Muscle tissue [18] = assay: Drug uptake in overnight fasted Sprague-Dawley rat muscle at 0.7 to 1.4 MBq, iv preincubated with POCA for 2 hrs before compound administration measured at 120 mins post treatment; type: ADME, organism-based; conditions: in vivo
How it was run: (§2)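 Female rats fasted overnight, under isoflurane (3.5% induction, 1.5% maintenance). 18F-labelled tracer formulated in 0.5–1.0% BSA/saline, injected via tail vein. Tissues harvested at 30 or 120 min, weighed, gamma-counted, decay-corrected. Uptake expressed as % dose kg/g, i.e. tissue CPM × body wt (kg) × 100 / (tissue wt (g) × dose CPM). POCA groups received 30 mg/kg i.p. 2 h before tracer. n = 5–6.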

Kidney = assay: Drug uptake in overnight fasted Sprague-Dawley rat kidney at 0.7 to 1.4 MBq, iv preincubated with POCA for 2 hrs before compound administration measured at 120 mins post treatment; type: ADME, organism-based; conditions: in vivo; how it was run: as §2
Blood [19] = assay: Drug uptake in overnight fasted Sprague-Dawley rat blood at 0.7 to 1.4 MBq, iv preincubated with POCA for 2 hrs before compound administration measured at 120 mins post treatment; type: ADME, organism-based; conditions: in vivo
How it was run: (§3)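 Overnight-fasted female Sprague-Dawley rats under isoflurane received the [18F] tracer in 0.5–1.0% BSA/saline by tail vein. POCA group: 30 mg/kg i.p. 2 h before tracer. Tissues were excised at 30 or 120 min, weighed and gamma-counted with decay correction. Uptake = % dose kg/g, i.e. CPM tissue × body wt (kg) × 100 / (tissue wt (g) × CPM dose). n = 5–6.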

Liver [20] = assay: Drug uptake in overnight fasted Sprague-Dawley rat liver at 0.7 to 1.4 MBq, iv at 120 mins; type: ADME, organism-based; conditions: in vivo, 2 h; how it was run: as §2
Bone [21] = assay: Drug uptake in overnight fasted Sprague-Dawley rat bone at 0.7 to 1.4 MBq, iv preincubated with POCA for 2 hrs before compound administration measured at 30 mins post treatment; type: ADME, organism-based, Bone element; conditions: in vivo, 0.5 h; how it was run: as §3
Liver [22] = assay: Drug uptake in overnight fasted Sprague-Dawley rat liver at 0.7 to 1.4 MBq, iv preincubated with POCA for 2 hrs before compound administration measured at 30 mins post treatment; type: ADME, organism-based; conditions: in vivo, 0.5 h; how it was run: as §2
Blood [23] = assay: Drug uptake in overnight fasted Sprague-Dawley rat blood at 0.7 to 1.4 MBq, iv preincubated with POCA for 2 hrs before compound administration measured at 30 mins post treatment; type: ADME, organism-based; conditions: in vivo, 0.5 h; how it was run: as §3
Bone [24] = assay: Drug uptake in overnight fasted Sprague-Dawley rat bone at 0.7 to 1.4 MBq, iv at 30 mins; type: ADME, organism-based, Bone element; conditions: in vivo, 0.5 h; how it was run: as §3
Muscle tissue [25] = assay: Drug uptake in overnight fasted Sprague-Dawley rat muscle at 0.7 to 1.4 MBq, iv at 30 mins; type: ADME, organism-based; conditions: in vivo, 0.5 h; how it was run: as §2
Brain = assay: Drug uptake in overnight fasted Sprague-Dawley rat brain at 0.7 to 1.4 MBq, iv at 30 mins; type: ADME, organism-based; conditions: in vivo, 0.5 h; how it was run: as §3
Liver [26] = assay: Drug uptake in overnight fasted Sprague-Dawley rat liver at 0.7 to 1.4 MBq, iv at 30 mins; type: ADME, organism-based; conditions: in vivo, 0.5 h; how it was run: as §2
Lung = assay: Drug uptake in overnight fasted Sprague-Dawley rat lung at 0.7 to 1.4 MBq, iv at 30 mins; type: ADME, organism-based; conditions: in vivo, 0.5 h; how it was run: as §2

Drug uptake (Bone [1])	Drug uptake (Muscle tissue [2]) [%]	Drug uptake (Liver [3]) [%]	Drug uptake (Heart [4]) [%]	Drug uptake (Heart [5]) [%]	Drug uptake (Muscle tissue [6]) [%]	Drug uptake (Muscle tissue [7]) [%]	Drug uptake (Muscle tissue [8]) [%]	Drug uptake (Liver [9]) [%]	Drug uptake (Liver [10]) [%]	Drug uptake (Heart [11]) [%]	Drug uptake (Muscle tissue [12]) [%]	Drug uptake (Muscle tissue [13]) [%]	Drug uptake (Liver [14]) [%]	Drug uptake (Heart [15]) [%]	Drug uptake (Muscle tissue [16]) [%]	Drug uptake (Muscle tissue [17]) [%]	Drug uptake (Muscle tissue [18]) [%IDKg/g]	Drug uptake (Kidney) [%IDKg/g]	Drug uptake (Blood [19]) [%IDKg/g]	SMILES	also measured
Active	53.25	8.1	66.66	4.19	67.95	21.98	9.91	59.56	5.68	88.78	32.74	24.06	58.8	62.03	59.12	18.79	0.0216	0.0611	0.0141	O=C(O)CCSCCCC/C=C\CCCCCCCC[18F]	Drug uptake (Liver [20]): 0.8488 %IDKg/g; Drug uptake (Bone [21]): 0.1475 %IDKg/g; Drug uptake (Liver [22]): 0.8162 %IDKg/g; Drug uptake (Blood [23]): 0.0606 %IDKg/g; Drug uptake (Bone [24]): 0.1531 %IDKg/g; Drug uptake (Muscle tissue [25]): 0.0201 %IDKg/g; Drug uptake (Brain): 0.0206 %IDKg/g; Drug uptake (Liver [26]): 1.1847 %IDKg/g; Drug uptake (Lung): 0.0496 %IDKg/g
Active	59.27	7.45	74.2	3.3	42.06	39.74	18.18	54.58	10.15	67.39	48.85	7.7	54.88	63.99	38.95	16.49	0.0599	0.1554	0.0271	O=C(O)CCCCSCCCCCCCCCCCC[18F]	Drug uptake (Liver [20]): 0.7548 %IDKg/g; Drug uptake (Bone [21]): 0.1037 %IDKg/g; Drug uptake (Liver [22]): 0.8492 %IDKg/g; Drug uptake (Blood [23]): 0.051 %IDKg/g; Drug uptake (Bone [24]): 0.1171 %IDKg/g; Drug uptake (Muscle tissue [25]): 0.039 %IDKg/g; Drug uptake (Brain): 0.033 %IDKg/g; Drug uptake (Liver [26]): 1.126 %IDKg/g; Drug uptake (Lung): 0.0621 %IDKg/g
Active	48.14	11.52	67.98	7.53	49.81	34	16.17	63.27	5.32	76.93	32.63	25.13	41.68	51.9	43.18	23.24	0.0298	0.1637	0.0392	O=C(O)CCSCCCCCCCCCCCC[18F]	Drug uptake (Liver [20]): 0.47 %IDKg/g; Drug uptake (Bone [21]): 0.179 %IDKg/g; Drug uptake (Liver [22]): 0.6197 %IDKg/g; Drug uptake (Blood [23]): 0.0633 %IDKg/g; Drug uptake (Bone [24]): 0.235 %IDKg/g; Drug uptake (Muscle tissue [25]): 0.031 %IDKg/g; Drug uptake (Brain): 0.067 %IDKg/g; Drug uptake (Liver [26]): 0.899 %IDKg/g; Drug uptake (Lung): 0.099 %IDKg/g
Active	58.25	10.23	74.91	3.39	39.51	48.9	11.58	36.13	8.18	71.45	27.04	25.8	51.76	67.58	32.22	28.99	0.0197	0.0947	0.0125	O=C(O)CCSCCCCCCCCCCCCCC[18F]	Drug uptake (Liver [20]): 0.3759 %IDKg/g; Drug uptake (Bone [21]): 0.2289 %IDKg/g; Drug uptake (Liver [22]): 0.4064 %IDKg/g; Drug uptake (Blood [23]): 0.051 %IDKg/g; Drug uptake (Bone [24]): 0.2309 %IDKg/g; Drug uptake (Muscle tissue [25]): 0.0303 %IDKg/g; Drug uptake (Brain): 0.02 %IDKg/g; Drug uptake (Liver [26]): 0.6292 %IDKg/g; Drug uptake (Lung): 0.0755 %IDKg/g
